Assays:
[1] = molecular target: T1, Motilin receptor (Homo sapiens, UniProt O43193); experiment: Intrinsic activity at human recombinant motilin receptor expressed in CHO cells relative to motilin; type: cell-based
Outline: (§1)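 CHO-K1 cells stably transfected with human motilin receptor, grown in DMEM/HamF-12 with 10% FBS, 2 mM GlutaMAX, 1 mg/mL Geneticin; seeded 10 000 cells/well, 24 h. Loaded with Fluo 4 (2.5 µM) in Tyrodes with probenecid, 1 h at 37.5 °C. Compound top final 12 µM, 1-in-4 dilutions; fluorescence read over 1 min; max change over baseline, four-parameter logistic fit; intrinsic activity = curve maximum relative to motilin maximum.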

[2] = molecular target: T1, Motilin receptor; experiment: Agonist activity at human recombinant motilin receptor expressed in CHO cells assessed as increase in intracellular calcium by FLIPR assay; type: functional, cell-based; outline: as §1
[3] = molecular target: T2, Cytochrome P450 3A4 (Homo sapiens, UniProt P08684); experiment: Inhibition of human CYP3A4 expressed in Escherichia coli using diethoxyfluorescein substrate assessed as decrease in enzyme activity by time dependent inhibition assay; type: ADME; set-up: unit not given here
T2 sequence (P08684 whole entry): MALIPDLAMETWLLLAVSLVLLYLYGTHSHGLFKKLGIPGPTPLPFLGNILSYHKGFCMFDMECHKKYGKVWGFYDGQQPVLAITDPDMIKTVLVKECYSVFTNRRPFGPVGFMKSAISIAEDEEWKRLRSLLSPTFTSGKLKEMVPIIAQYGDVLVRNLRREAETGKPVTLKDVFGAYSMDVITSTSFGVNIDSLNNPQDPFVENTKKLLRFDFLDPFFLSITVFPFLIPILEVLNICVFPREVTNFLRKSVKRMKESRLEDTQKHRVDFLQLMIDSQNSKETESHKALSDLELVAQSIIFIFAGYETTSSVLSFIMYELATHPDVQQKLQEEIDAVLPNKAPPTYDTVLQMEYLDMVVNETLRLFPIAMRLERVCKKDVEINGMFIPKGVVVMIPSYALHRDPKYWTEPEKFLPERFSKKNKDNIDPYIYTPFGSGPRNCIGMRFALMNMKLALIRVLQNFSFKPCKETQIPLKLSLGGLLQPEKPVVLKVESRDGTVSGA

[4] = molecular target: T2, Cytochrome P450 3A4; experiment: Inhibition of human CYP3A4 expressed in Escherichia coli using diethoxyfluorescein substrate by time dependent inhibition assay; type: ADME
[5] = tested on: Stomach; experiment: Potentiation of electric field stimulated-rabbit gastric antrum contraction at 1 uM; type: functional, Oryctolagus cuniculus
Outline: (§2)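 Isolated native rabbit gastric antrum tissue. Cholinergic contractions are evoked by electrical field stimulation (EFS), and compound is added at the stated concentration. The read-out is % potentiation of EFS-evoked contractions, n = 4-8.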

[6] = molecular target: Cytochrome P450 2C9 (Homo sapiens, UniProt P11712); experiment: Inhibition of human CYP2C9; type: ADME
Chain of Cytochrome P450 2C9 (P11712 whole entry): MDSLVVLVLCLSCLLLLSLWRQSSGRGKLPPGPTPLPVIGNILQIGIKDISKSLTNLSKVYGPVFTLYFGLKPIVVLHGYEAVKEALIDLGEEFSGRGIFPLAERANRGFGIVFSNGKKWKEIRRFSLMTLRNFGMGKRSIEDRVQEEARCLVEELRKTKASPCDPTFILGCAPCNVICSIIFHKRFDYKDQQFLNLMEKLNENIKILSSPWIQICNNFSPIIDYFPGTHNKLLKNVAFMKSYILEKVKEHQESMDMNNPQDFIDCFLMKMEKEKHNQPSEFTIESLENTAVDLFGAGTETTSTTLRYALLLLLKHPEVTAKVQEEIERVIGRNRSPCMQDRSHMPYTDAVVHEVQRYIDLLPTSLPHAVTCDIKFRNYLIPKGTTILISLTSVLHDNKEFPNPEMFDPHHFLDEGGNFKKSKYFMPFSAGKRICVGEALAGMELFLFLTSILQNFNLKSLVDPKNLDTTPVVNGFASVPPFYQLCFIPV

[7] = Oral bioavailability in Sprague-Dawley rat; type: ADME, organism-based; conditions: in vivo
Outline: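 Male Sprague-Dawley rats (n = 3), two study days 2 days apart: 1 h IV infusion of 1 mg free base/kg in 0.9% saline (0.2 mg/mL, 5 mL/kg/h), then oral gavage 5 mg free base/kg in 1% methylcellulose; serial blood up to 12 h; LC/MS/MS, LLQ 5 ng/mL.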

[8] = Oral bioavailability in Beagle dog; type: ADME, organism-based, Canis lupus familiaris; conditions: in vivo
Outline: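 Three dogs, two study days 7 days apart: 1 h IV infusion of 2 mg free base/kg in 0.9% saline (0.4 mg/mL, 5 mL/kg/h), then same dogs oral gavage 5 mg free base/kg in 1% methylcellulose (1 mg/mL, 5 mL/kg); serial blood up to 30 h; LC/MS/MS, LLQ 5 ng/mL.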

[9] = Protein binding in rat plasma; type: ADME, cell-free; conditions: read-out: PPB (converted)
[10] = Tmax in Sprague-Dawley rat at 5 mg/kg, po; type: ADME, organism-based; set-up: dose 5 mg/kg, route oral; conditions: in vivo
Outline: (§3)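 Male Sprague-Dawley rats (n = 3), HCl salt suspended in 1% w/v methylcellulose at 1 mg free base/mL, oral gavage 5 mL/kg for 5 mg free base/kg; serial blood up to 12 h (8 h in a second study); diluted blood analysed by LC/MS/MS, LLQ 5 ng/mL.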

[11] = molecular target: Voltage-gated inwardly rectifying potassium channel KCNH2 (Homo sapiens, UniProt Q12809); experiment: Binding affinity to human ERG
Chain of Voltage-gated inwardly rectifying potassium channel KCNH2 (Q12809 whole entry): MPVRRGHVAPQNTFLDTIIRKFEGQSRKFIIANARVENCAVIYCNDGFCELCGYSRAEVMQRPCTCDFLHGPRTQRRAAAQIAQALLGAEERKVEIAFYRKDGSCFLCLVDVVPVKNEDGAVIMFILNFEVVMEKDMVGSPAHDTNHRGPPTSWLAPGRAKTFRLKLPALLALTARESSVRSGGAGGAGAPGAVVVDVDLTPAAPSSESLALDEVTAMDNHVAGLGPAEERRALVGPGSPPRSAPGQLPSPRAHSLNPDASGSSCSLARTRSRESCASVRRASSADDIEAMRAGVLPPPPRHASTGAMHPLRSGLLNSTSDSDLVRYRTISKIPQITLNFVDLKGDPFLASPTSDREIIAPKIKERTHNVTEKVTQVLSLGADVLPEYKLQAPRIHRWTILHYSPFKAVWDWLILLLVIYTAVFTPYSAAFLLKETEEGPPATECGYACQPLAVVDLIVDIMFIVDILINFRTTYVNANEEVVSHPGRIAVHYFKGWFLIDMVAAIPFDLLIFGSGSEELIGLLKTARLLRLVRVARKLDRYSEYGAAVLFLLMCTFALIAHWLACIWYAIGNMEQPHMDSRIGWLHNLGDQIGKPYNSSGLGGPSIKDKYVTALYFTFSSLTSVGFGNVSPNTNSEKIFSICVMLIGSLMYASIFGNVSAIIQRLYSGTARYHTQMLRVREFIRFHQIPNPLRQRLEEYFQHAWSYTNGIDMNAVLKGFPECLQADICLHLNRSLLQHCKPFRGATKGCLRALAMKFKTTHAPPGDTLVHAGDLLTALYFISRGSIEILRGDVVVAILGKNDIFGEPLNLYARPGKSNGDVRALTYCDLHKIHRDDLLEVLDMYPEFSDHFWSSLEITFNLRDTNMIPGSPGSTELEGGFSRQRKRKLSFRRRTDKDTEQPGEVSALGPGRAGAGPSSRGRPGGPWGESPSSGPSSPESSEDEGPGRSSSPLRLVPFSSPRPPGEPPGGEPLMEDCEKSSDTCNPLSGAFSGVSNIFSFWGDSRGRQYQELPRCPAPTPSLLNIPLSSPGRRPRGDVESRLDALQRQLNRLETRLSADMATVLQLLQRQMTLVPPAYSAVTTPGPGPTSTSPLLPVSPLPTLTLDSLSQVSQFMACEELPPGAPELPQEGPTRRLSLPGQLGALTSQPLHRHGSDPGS

[12] = tested on: Rattus norvegicus; experiment: AUC (0 to t) in Sprague-Dawley rat at 5 mg/kg, po; type: ADME, organism-based, Plasma; set-up: dose 5 mg/kg, route oral; conditions: in vivo; outline: as §3
[13] = tested on: Stomach; experiment: Potentiation of electric field stimulated-rabbit gastric antrum contraction at 3 uM; type: functional, Oryctolagus cuniculus
Outline: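 Isolated rabbit gastric antrum; cholinergic contractions evoked by electrical field stimulation, compound response expressed as % potentiation of EFS-evoked contraction, n = 4-8.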

[14] = tested on: Stomach; experiment: Potentiation of electric field stimulated-rabbit gastric antrum contraction at 0.3 uM; type: functional, Oryctolagus cuniculus; outline: as §2
[15] = molecular target: T3, Cytochrome P450 1A2 (Homo sapiens, UniProt P05177); experiment: Inhibition of human CYP1A2; type: ADME
T3 sequence (P05177 whole entry): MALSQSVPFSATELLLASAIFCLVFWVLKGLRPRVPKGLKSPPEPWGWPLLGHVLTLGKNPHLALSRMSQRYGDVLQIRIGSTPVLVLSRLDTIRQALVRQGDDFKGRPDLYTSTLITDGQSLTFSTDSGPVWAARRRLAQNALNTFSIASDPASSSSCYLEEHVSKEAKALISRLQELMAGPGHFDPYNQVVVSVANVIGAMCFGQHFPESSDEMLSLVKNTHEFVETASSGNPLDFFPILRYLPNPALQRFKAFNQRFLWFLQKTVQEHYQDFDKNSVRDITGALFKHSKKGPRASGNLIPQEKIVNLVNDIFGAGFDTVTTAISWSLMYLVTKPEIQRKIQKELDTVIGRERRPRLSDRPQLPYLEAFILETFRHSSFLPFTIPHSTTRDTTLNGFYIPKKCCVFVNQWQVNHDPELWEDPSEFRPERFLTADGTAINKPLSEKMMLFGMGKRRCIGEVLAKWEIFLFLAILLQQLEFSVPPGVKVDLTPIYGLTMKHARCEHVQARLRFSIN

[16] = Cmax in Sprague-Dawley rat at 5 mg/kg, po; type: ADME, organism-based; set-up: dose 5 mg/kg, route oral; conditions: in vivo; outline: as §3
[17] = Protein binding in human plasma; type: ADME, cell-free; conditions: read-out: PPB (converted)
[18] = molecular target: Cytochrome P450 2C19 (Homo sapiens, UniProt P33261); experiment: Inhibition of human CYP2C19; type: ADME
Chain of Cytochrome P450 2C19 (P33261 whole entry): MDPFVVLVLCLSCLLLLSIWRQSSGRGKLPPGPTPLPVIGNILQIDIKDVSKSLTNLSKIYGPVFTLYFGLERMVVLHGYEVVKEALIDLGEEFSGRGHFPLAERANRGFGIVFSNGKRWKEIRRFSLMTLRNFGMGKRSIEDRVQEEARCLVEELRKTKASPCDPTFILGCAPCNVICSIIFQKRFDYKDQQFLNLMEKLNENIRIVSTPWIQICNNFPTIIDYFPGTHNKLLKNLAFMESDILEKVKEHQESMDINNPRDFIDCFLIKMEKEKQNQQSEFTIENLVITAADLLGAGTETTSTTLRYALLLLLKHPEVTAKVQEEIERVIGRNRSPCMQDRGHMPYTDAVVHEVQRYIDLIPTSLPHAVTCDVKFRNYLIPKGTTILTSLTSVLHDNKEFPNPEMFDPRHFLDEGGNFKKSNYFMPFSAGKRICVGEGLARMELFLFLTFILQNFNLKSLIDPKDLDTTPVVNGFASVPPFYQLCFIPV

[19] = Half life in rabbit gastric antrum native tissue at 3 uM; type: ADME, tissue-based, Oryctolagus cuniculus, Stomach
[20] = molecular target: Growth hormone secretagogue receptor type 1 (Homo sapiens, UniProt Q92847); experiment: Agonist activity at human Ghrelin receptor; type: functional
Chain of Growth hormone secretagogue receptor type 1 (Q92847 whole entry): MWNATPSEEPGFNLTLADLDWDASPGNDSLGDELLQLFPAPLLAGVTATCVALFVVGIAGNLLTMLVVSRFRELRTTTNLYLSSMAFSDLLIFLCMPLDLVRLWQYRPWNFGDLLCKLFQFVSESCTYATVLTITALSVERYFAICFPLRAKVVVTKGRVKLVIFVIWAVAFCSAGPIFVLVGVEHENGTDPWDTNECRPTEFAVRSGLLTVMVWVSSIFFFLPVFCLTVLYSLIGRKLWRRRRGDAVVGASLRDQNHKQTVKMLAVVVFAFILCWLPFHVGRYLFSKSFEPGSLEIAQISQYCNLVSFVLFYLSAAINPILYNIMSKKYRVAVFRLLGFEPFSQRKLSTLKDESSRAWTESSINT

[21] = molecular target: Cytochrome P450 2D6 (Homo sapiens, UniProt P10635); experiment: Inhibition of human CYP2D6; type: ADME
Chain of Cytochrome P450 2D6 (P10635 whole entry): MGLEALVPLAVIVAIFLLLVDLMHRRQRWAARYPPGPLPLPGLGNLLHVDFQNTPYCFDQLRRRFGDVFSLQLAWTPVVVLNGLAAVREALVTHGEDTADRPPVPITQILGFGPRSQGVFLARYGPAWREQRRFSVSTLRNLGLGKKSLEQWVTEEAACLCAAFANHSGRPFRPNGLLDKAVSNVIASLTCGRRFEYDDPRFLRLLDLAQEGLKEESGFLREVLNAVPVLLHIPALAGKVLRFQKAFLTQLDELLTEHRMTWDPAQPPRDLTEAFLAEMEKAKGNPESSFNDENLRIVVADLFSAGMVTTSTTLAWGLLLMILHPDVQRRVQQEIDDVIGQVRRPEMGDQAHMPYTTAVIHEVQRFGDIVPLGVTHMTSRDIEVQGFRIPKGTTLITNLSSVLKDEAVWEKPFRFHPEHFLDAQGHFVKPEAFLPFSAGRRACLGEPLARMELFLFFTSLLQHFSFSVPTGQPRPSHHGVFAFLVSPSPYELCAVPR

[22] = molecular target: T2, Cytochrome P450 3A4; experiment: Inhibition of human CYP3A4 expressed in Escherichia coli using 7BQ substrate by time dependent inhibition assay; type: ADME
[23] = tested on: Stomach; experiment: Potentiation of electric field stimulated-rabbit gastric antrum contraction at 0.1 uM; type: functional, Oryctolagus cuniculus; outline: as §2
[24] = molecular target: T2, Cytochrome P450 3A4; experiment: Inhibition of human CYP3A4 expressed in Escherichia coli using diethoxyfluorescein substrate measured in 0 to 5 mins by time dependent inhibition assay; type: ADME
[25] = molecular target: T2, Cytochrome P450 3A4; experiment: Inhibition of human CYP3A4 expressed in Escherichia coli using diethoxyfluorescein substrate measured in 25 to 30 mins by time dependent inhibition assay; type: ADME
[26] = Aqueous solubility of the compound; type: physicochemical; conditions: aqueous medium
[27] = Half life in rabbit gastric antrum native tissue at 0.3 uM; type: ADME, tissue-based, Oryctolagus cuniculus, Stomach

T1 sequence (O43193 whole entry): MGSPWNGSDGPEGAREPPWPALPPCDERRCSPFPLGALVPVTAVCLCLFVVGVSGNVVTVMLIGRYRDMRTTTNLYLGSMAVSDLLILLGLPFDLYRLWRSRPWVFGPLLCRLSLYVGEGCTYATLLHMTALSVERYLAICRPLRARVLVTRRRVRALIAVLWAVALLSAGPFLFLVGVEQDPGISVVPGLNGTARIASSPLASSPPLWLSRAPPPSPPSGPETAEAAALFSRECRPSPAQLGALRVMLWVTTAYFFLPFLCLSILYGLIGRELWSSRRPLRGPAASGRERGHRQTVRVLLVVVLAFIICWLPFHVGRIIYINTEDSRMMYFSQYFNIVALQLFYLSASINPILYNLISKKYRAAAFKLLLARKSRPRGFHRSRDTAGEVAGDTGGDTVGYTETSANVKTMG

SMILES: C[C@@H]1CN(Cc2ccc(C(C)(C)C(=O)N3CCC(Nc4ccc(F)cc4)CC3)cc2)C[C@H](C)N1
- Intrinsic activity [1]: 0.7
- EC50 [2]: 31.6 nM
- Activity [3]: 6.1
- IC50 [4]: 4700 nM

SMILES: C[C@H]1CN(Cc2ccc(CC(=O)N3CCC(Nc4cccc(F)c4)CC3)cc2)CCN1 [CAMICINAL]
- Activity [5]: 108%
- IC50 [6]: > 100000 nM
- bioavailability [7]: 48%
- bioavailability [8]: 51%
- fraction unbound [9]: 0.37
- Tmax [10]: 120 min
- IC50 [11]: 15800 nM
- AUC [12]: 12 kg·min/L
- EC50 [2]: 12.6 nM
- Activity [13]: 248%
- Activity [14]: 53%
- IC50 [15]: > 100000 nM
- Cmax [16]: 400 nM
- fraction unbound [17]: 0.17
- IC50 [18]: > 100000 nM
- Activity [3]: 1.4
- half-life at 3 µM [19]: 46.9 min
- EC50 [20]: > 1000 nM
- IC50 [21]: 34000 nM

SMILES: CC[C@H](C)[C@H](NC(=O)[C@@H]1CCCN1C(=O)[C@@H](NC(=O)[C@@H](N)Cc1ccccc1)C(C)C)C(=O)N[C@@H](Cc1ccccc1)C(=O)N[C@H](C(=O)N[C@@H](Cc1ccc(O)cc1)C(=O)NCC(=O)N[C@@H](CCC(=O)O)C(=O)N[C@@H](CC(C)C)C(=O)N[C@@H](CCC(N)=O)C(=O)N[C@@H](CCCNC(=N)N)C(=O)N[C@@H](CCSC)C(=O)N[C@@H](CCC(N)=O)C(=O)N[C@@H](CCC(=O)O)C(=O)N[C@@H](CCCCN)C(=O)N[C@@H](CCC(=O)O)C(=O)N[C@@H](CCCNC(=N)N)C(=O)N[C@@H](CC(N)=O)C(=O)N[C@@H](CCCCN)C(=O)NCC(=O)N[C@@H](CCC(N)=O)C(=O)O)[C@@H](C)O
- Intrinsic activity [1]: 1
- EC50 [2]: 0.0398 nM

SMILES: C[C@@H]1CN(Cc2ccc(CCC(=O)N3CCC(Nc4ccc(F)cc4)CC3)cc2)C[C@H](C)N1
- Intrinsic activity [1]: 0.9
- EC50 [2]: 50.1 nM

SMILES: C[C@@H]1CN(Cc2ccc(CC(=O)N3CCC(Nc4ccc(F)cc4)CC3)cc2)C[C@H](C)N1
- Intrinsic activity [1]: 0.9
- EC50 [2]: 39.8 nM
- IC50 [22]: 59000 nM
- Activity [3]: 2.7
- IC50 [4]: 41000 nM

SMILES: C[C@H]1CN(Cc2ccc(CC(=O)N3CCC(Nc4cccc(F)c4)CC3)cc2)CCN1
- Intrinsic activity [1]: 0.9

SMILES: C[C@H]1CN(Cc2ccc(CC(=O)N3CCC(Nc4cccc(C#N)c4)CC3)cc2)CCN1
- Intrinsic activity [1]: 1.1
- Activity [5]: 462%
- Tmax [10]: 240 min
- AUC [12]: 2.8 kg·min/L
- Activity [23]: 98%
- EC50 [2]: 3.98 nM
- Activity [14]: 218%
- IC50 [22]: 58000 nM
- Cmax [16]: 200 nM
- Activity [3]: 2
- IC50 [4]: 36000 nM

SMILES: C[C@H]1CN(Cc2ccc(CCC(=O)N3CCC(Nc4cccc(F)c4)CC3)cc2)CCN1
- Intrinsic activity [1]: 1
- EC50 [2]: 25.1 nM
- IC50 [22]: 18000 nM
- Activity [3]: 3.2
- IC50 [4]: 10000 nM

SMILES: C[C@@H]1CN(Cc2ccc(-c3cccnc3C(=O)N3CCC(Nc4ccc(F)cc4)CC3)cc2)C[C@H](C)N1
- IC50 [6]: > 23000 nM
- IC50 [11]: > 31600 nM
- IC50 [24]: 20000 nM
- EC50 [2]: 3.98 nM
- Activity [13]: 343%
- IC50 [15]: > 23000 nM
- IC50 [25]: 1400 nM
- IC50 [18]: > 23000 nM
- IC50 [21]: > 23000 nM

SMILES: CC(C(=O)N1CCC(Nc2ccc(F)cc2)CC1)c1ccc(CN2C[C@@H](C)N[C@@H](C)C2)cc1 (stereo partly specified)
- Intrinsic activity [1]: 1.1
- EC50 [2]: 31.6 nM
- Activity [3]: 7.6
- IC50 [4]: 8700 nM

SMILES: C[C@H]1CN(Cc2ccc(CC(=O)N3CCC(Nc4cccc(F)c4)CC3)cc2)CCN1.Cl
- solubility [26]: > 1 µg/mL

SMILES: C[C@@H]1CN(Cc2ccc(CC(=O)N3CCC(Nc4cccc(F)c4)CC3)cc2)CCN1
- Intrinsic activity [1]: 0.7
- EC50 [2]: 20 nM

SMILES: C[C@H]1CN(Cc2ccc(CCC(=O)N3CCC(Nc4ccc(F)cc4)CC3)cc2)CCN1
- Intrinsic activity [1]: 1.2
- EC50 [2]: 63.1 nM

SMILES: C[C@@H]1CN(Cc2ccc(-c3cccnc3C(=O)N3CCC(Nc4ccc(F)cc4)CC3)cc2)C[C@H](C)N1.Cl
- solubility [26]: ≥ 1 µg/mL

SMILES: C[C@H]1CN(Cc2ccc(CC(=O)N3CCC(Nc4ccc(F)cc4)CC3)cc2)CCN1
- Intrinsic activity [1]: 0.8
- EC50 [2]: 10 nM

SMILES: CC[C@H]1OC(=O)[C@H](C)[C@@H](O[C@H]2C[C@@](C)(OC)[C@@H](O)[C@H](C)O2)[C@H](C)[C@@H](O[C@@H]2O[C@H](C)C[C@H](N(C)C)[C@H]2O)[C@](C)(O)C[C@@H](C)C(=O)[C@H](C)[C@@H](O)[C@]1(C)O [ERYTHROMYCIN]
- Intrinsic activity [1]: 1.3
- Activity [5]: 189%
- Activity [23]: 14%
- IC50 [24]: 1900 nM
- Activity [13]: 490%
- Activity [14]: 69%
- IC50 [25]: 190 nM
- half-life at 3 µM [19]: 24 min

SMILES: CCCC[C@H](NC(=O)[C@H](CCCNC(=N)N)NC(=O)[C@H](CCC(N)=O)NC(=O)[C@H](CC(C)C)NC(=O)[C@H](CCC(=O)O)NC(=O)CNC(=O)[C@H](Cc1ccc(O)cc1)NC(=O)[C@@H](NC(=O)[C@H](Cc1ccccc1)NC(=O)[C@@H](NC(=O)[C@@H]1CCCN1C(=O)[C@@H](NC(=O)[C@@H](N)Cc1ccccc1)C(C)C)[C@@H](C)CC)[C@@H](C)O)C(=O)N[C@@H](CCC(N)=O)C(=O)N[C@@H](CCC(=O)O)C(=O)N[C@@H](CCCCN)C(=O)N[C@@H](CCC(=O)O)C(=O)N[C@@H](CCCNC(=N)N)C(=O)N[C@@H](CC(N)=O)C(=O)N[C@@H](CCCCN)C(=O)NCC(=O)N[C@@H](CCC(N)=O)C(=O)O
- Activity [23]: 721%
- Activity [14]: 740%
- half-life at 0.3 µM [27]: 11.4 min

From ChEMBL document CHEMBL1140927, “Discovery of N-(3-fluorophenyl)-1-[(4-([(3S)-3-methyl-1-piperazinyl]methyl)phenyl)acetyl]-4-piperidinamine (GSK962040), the first small molecule motilin receptor agonist clinical candidate” (J Med Chem, 2009)
